Each block holds one molecule with its values, some of them ahead of it.
Columns and labels:
human OCT2 [1] = format: cell-based
OCT2 mRNA = OCT2 mRNA by qPCR in NRK cells transfected with human OCT2/V5; format: cell-based, rat; settings: DSAL, NRK cells transfected with human OCT2/V5 and Klotho plasmid
human OCT2 [2] = test: Cell surface; format: cell-based; settings: DSAL, OCT2/V5-transfected CHO cells
[3] = 14C-TEA kinetic study in vivo; set-up: species or system mouse; settings: single injection 10 μl/g BW
Summary of the method: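 Male WT, Kl/+ and Tg-Kl mice (129sv background, 12–14 weeks, 30–40 g) got a single i.v. dose of 14C-tetraethylammonium (10 μl/g BW; 0.1 mCi/ml, specific activity 3.5 mCi/mmol). Blood and urine were sampled at 0, 30, 60 and 90 […] post injection, with radioactivity by liquid scintillation counting. AUC0-60 is given as mean ± SD of 3 experiments per genotype.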

NRK cells [4] = test: TUNEL staining of apoptotic NRK cells; format: cell-based, rat
Summary of the method: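 NRK rat renal epithelial cells on glass coverslips were serum-starved overnight after confluence. […] Cells were PFA-fixed and TUNEL-stained with DAPI counterstain, then imaged by confocal microscopy. TUNEL-positive/DAPI-positive cells were counted in 5 fields at 40X, across 4 independent experiments.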

NRK cells [5] = test: Oregon Green 488-labeled fluorescent cisplatin uptake by NRK cells; format: cell-based, rat
NRK cells [6] = test: LDH release from NRK cells on Transwell plates; format: cell-based, rat
human OCT2 [7] = target: T1, human OCT2 (Homo sapiens, UniProt O15244); format: cell-based; settings: β-glucuronidase 100μg/ml, sialidase 0.1 IU/ml, cimetidine 0.1 mM, added 16 hours prior to assay
T1 sequence (O15244 1-555): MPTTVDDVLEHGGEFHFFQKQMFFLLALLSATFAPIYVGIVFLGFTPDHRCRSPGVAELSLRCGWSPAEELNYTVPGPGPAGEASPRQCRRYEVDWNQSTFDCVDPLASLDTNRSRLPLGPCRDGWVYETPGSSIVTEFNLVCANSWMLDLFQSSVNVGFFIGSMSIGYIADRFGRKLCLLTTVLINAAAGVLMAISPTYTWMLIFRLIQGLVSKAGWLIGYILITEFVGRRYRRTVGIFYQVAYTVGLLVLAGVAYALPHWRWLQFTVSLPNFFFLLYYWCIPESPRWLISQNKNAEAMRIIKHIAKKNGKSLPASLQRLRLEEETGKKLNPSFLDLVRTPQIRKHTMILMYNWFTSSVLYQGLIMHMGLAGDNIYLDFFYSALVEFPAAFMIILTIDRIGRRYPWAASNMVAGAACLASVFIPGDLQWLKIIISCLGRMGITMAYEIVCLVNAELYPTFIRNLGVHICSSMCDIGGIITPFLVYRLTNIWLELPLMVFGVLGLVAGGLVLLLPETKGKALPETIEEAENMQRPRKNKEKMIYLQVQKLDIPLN

[8] = system: organic cation transporter (OCT); test: 14C-TEA uptake by NRK cells; format: cell-based, rat; settings: agent added after 14C-TEA
patients = settings: among patients with AKI; cited from earlier work

effect on the reduction of OCT2 protein by β-glucuronidase (human OCT2 [1]; DSAL 10 μM, CHO cells, immunocytochemistry and immunoblot): completely blocked
SMILES: O=C(O)[C@@H](O)[C@H]1OC(=O)[C@H](O)[C@H]1O [DSAL, D-Saccharic acid 1,4-lactone]
OCT2 protein expression by immunocytochemistry (human OCT2 [1]; CHO cells transfected with OCT2/V5, β-glucuronidase 100μg/ml, DSAL 10 μM alone): had no effect
effect on the reduction of rat oct2 mRNA induced by Klotho (OCT2 mRNA): did not abolish
effect on Klotho-induced reduction of cell surface OCT2 (2 hours and 2 days) (human OCT2 [2]): blocked

AUC0-60 of 14C-TEA, Blood 14C-TEA ([3]; Kl/+ mice): 4.13±0.12 (3) nmol/μl
AUC0-60 of 14C-TEA, Blood 14C-TEA ([3]; Tg-Kl mice): 2.22±0.12 (3) nmol/μl
AUC0-60 of 14C-TEA, Urine excretion rate 14C-TEA ([3]; Tg-Kl mice): 1.36±0.08 (3) pmol/mim
AUC0-60 of 14C-TEA, Blood 14C-TEA ([3]; WT mice): 2.68±0.18 (3) nmol/μl
AUC0-60 of 14C-TEA, Urine excretion rate 14C-TEA ([3]; WT mice): 2.08±0.08 (3) pmol/mim
SMILES: CC[N+](CC)(CC)CC [^14C-TEA, ^14C-tetraethylammonium]

14C-TEA uptake in OCT2-expressing CHO cells (human OCT2 [7]): reduced
SMILES: CN/C(=N/CCSCc1nc[nH]c1C)NC#N [cimetidine]
cisplatin-triggered apoptosis (TUNEL), basolateral co-incubation of agent (NRK cells [4]; Klotho or cimetidine basolateral): rescued
fluorescent cisplatin uptake, agent added to apical side (NRK cells [5]; NRK cells, confocal imaging): not by either agent added to the apical side
fluorescent cisplatin uptake, agent added to basolateral side (NRK cells [5]; NRK cells, confocal imaging): blocked
OCT2 abundance in total cell membrane pool by immunoblot (human OCT2 [1]; CHO cells transfected with OCT2/V5, β-glucuronidase 100μg/ml, sialidase 0.1 IU/ml, cimetidine 0.1 mM): did not alter
LDH release induced by basolateral cisplatin, agent added into apical side (NRK cells [6]; cisplatin 0.1 mM basolateral, Klotho 0.4 nM or cimetidine 0.1 mM apical): not cimetidine decreased LDH release
LDH release induced by basolateral cisplatin, basolateral co-incubation of agent (NRK cells [6]; cisplatin 0.1 mM, Klotho 0.4 nM or cimetidine 0.1 mM on basolateral side): significantly reduced LDH release
inhibition of 14C-TEA uptake when 14C-TEA added to basolateral medium 20 minutes prior to agent [8]: inhibitory effect was absent

SMILES: N.N.[Cl][Pt][Cl] [cisplatin, cis-diammine-dichloroplatinum]
apoptosis (TUNEL) on cisplatin addition to basolateral medium (NRK cells [4]): triggers apoptosis
side of entry of Oregon Green 488-labeled cisplatin into NRK cells (NRK cells [5]; Transwell, apical or basolateral addition): entered NRK cells solely from the basolateral side
patients with AKI still having elevated SCr 15 days after treatment (patients): 50%

From article PMC3972320 (Kidney international, 2013)
